The source made the active and inactive calls. The rule behind the calls is not given here.
How the values were obtained:
Aminopeptidase N [1] = target: T1, Aminopeptidase N (Sus scrofa, UniProt P15145); assay: Inhibition of APN in porcine kidney microsomes preincubated for 5 mins before L-leu-p-nitroanilide substrate addition for 30 mins by plate reader analysis
T1 sequence (P15145 whole entry): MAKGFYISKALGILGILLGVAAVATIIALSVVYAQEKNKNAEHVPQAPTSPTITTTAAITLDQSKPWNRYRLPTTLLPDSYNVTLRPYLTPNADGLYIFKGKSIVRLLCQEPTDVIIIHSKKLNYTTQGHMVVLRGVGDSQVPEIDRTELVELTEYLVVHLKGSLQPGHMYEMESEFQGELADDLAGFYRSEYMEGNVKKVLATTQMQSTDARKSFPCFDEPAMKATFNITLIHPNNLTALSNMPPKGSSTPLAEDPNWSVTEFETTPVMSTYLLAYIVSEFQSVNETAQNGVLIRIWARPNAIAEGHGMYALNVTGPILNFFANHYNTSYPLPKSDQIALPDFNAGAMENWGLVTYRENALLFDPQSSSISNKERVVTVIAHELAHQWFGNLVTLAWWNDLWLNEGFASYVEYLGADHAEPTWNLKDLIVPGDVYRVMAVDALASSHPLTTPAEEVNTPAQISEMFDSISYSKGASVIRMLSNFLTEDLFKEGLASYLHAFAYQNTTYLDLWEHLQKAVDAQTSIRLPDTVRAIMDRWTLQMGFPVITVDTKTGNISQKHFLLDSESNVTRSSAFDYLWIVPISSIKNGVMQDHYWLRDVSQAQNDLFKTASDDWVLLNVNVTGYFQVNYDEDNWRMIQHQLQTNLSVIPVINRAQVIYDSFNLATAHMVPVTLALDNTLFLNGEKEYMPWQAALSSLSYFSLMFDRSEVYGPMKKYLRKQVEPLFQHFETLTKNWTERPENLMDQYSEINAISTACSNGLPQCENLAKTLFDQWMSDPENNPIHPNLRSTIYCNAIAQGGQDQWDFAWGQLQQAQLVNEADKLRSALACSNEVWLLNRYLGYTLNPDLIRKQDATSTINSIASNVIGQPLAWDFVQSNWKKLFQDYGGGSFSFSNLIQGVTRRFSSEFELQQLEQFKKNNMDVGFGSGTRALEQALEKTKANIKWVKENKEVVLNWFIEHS

[2] = target: Histone deacetylase (HDAC1 and HDAC2) (Homo sapiens, UniProt Q13547+Q92769); assay: Inhibition of HDAC1/HDAC2 in human HeLa cells nuclear extract preincubated for 5 mins before Boc-Lys (acetyl)-AMC substrate addition for 30 mins by microplate reader analysis; assay type: cell-based
Aminopeptidase N [3] = target: Aminopeptidase N (Homo sapiens, UniProt P15144); assay: Inhibition of APN in human ES2 cells preincubated for 5 mins before L-leu-p-nitroanilide substrate addition for 1 hr by photometry; assay type: cell-based
Chain of Aminopeptidase N (Homo sapiens, UniProt P15144) (P15144 whole entry): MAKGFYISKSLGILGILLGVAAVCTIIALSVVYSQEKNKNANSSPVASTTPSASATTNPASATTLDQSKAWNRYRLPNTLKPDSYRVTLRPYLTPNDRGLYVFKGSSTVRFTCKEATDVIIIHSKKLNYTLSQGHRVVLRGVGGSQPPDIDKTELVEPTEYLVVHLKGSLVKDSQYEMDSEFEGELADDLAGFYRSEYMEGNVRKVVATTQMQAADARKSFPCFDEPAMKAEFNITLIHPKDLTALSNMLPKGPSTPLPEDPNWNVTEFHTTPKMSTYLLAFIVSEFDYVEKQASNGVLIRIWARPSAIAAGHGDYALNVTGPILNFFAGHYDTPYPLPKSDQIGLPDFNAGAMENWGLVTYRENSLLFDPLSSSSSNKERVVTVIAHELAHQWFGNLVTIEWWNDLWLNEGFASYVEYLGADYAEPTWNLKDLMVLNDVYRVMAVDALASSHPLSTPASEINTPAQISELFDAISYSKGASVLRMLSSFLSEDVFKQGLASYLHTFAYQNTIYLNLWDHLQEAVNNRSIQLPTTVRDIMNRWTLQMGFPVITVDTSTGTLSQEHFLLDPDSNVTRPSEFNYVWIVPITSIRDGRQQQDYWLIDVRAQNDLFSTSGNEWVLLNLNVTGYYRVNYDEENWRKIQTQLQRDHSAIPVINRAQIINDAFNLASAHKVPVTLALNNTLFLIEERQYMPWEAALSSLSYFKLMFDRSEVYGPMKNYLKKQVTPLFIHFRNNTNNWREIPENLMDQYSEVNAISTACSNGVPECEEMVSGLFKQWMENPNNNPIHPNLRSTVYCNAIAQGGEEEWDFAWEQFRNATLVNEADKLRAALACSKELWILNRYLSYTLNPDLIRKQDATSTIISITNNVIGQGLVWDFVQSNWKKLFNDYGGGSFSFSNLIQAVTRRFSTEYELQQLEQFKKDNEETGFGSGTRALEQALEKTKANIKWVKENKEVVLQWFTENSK
Method in brief: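 ES-2 ovarian clear cell carcinoma cell suspension (1 × 10^5 cells/well) used as the APN source in 10 mM PBS pH 7.4; inhibitors in buffer with 0.2% DMSO final. Pre-incubation 5 min at room temperature, then L-Leu-p-nitroanilide added, 1 h at 37 °C. Supernatant after centrifugation read by UV-Vis spectrophotometry; IC50 from regression of concentration/inhibition-rate data.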

ES2 = assay: Antiinvasive activity against human ES2 cells assessed as reduction in cell invasion at 150 uM after 8 hrs by crystal violet staining based Matrigel assay; assay type: functional
Method in brief: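 Matrigel-coated transwell chambers rehydrated 2 h in RPMI-1640 + 1% FBS; lower chamber RPMI-1640 + 10% FBS. Compounds in 1% FBS medium added to the upper chamber with ES-2 cells (1 × 10^5/well) at the same time; invasion 8 h at 37 °C. Non-invaded cells swabbed off; remaining cells fixed, stained with 0.1% crystal violet, counted in five random fields (×100) per insert; mean of three independent experiments.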

H22 = assay: Antimetastasis activity against mouse H22 cells implanted in mouse assessed as inhibition of tumour growth at 80 mg/kg/day, po administered 6 days/week for 2 weeks; assay type: functional
Method in brief: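 H22 tumour cells given to mice via the caudal vein; animals randomly divided into 3 groups. Control received the same volume of excipient; the other groups received inhibitor orally at 80 mg/kg/day, 6 days/week for 2 weeks.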

| SMILES | IC50 (Aminopeptidase N [1]) | IC50 [2] | IC50 (Aminopeptidase N [3]) | inhibition (ES2) | inhibition in vivo at 80 mg/kg/day (H22) |
| --- | --- | --- | --- | --- | --- |
| Cc1ccc(NC(=O)N[C@@H](CC(C)C)C(=O)NO)cc1Cl | 90 nM | > 100000 nM | – | – | – |
| COc1ccc(NC(=O)N[C@@H](CC(C)C)C(=O)NO)c(OC)c1 | 460 nM | > 100000 nM | – | – | – |
| COc1ccc(NC(=O)N[C@@H](CC(C)C)C(=O)NO)cc1F | 420 nM | > 100000 nM | – | – | – |
| Cc1cccc(C)c1NC(=O)N[C@@H](CC(C)C)C(=O)NO | 20 nM | > 100000 nM | 120 nM | Active | 91.7% |
| CC(C)C[C@H](NC(=O)Nc1c(F)cccc1F)C(=O)NO | 230 nM | > 100000 nM | – | – | – |
| CC(C)C[C@H](NC(=O)Nc1ccccc1)C(=O)NO | – | > 100000 nM | – | – | – |
| Cc1cccc(CNC(=O)N[C@@H](CC(C)C)C(=O)NO)c1C | 70 nM | > 100000 nM | – | – | – |
| CC(C)C[C@H](NC(=O)Nc1ccc(Cl)cc1Cl)C(=O)NO | 560 nM | > 100000 nM | – | – | – |
| CC(C)C[C@H](NC(=O)NCc1c(F)cccc1F)C(=O)NO | 690 nM | > 100000 nM | – | – | – |
| CC(C)C[C@H](NC(=O)Nc1ccc(F)cc1F)C(=O)NO | 340 nM | > 100000 nM | – | – | – |
| CCc1cccc(CC)c1NC(=O)N[C@@H](CC(C)C)C(=O)NO | 30 nM | > 100000 nM | 280 nM | Active | – |
| CC(C)C[C@H](NC(=O)NCc1c(Cl)cccc1Cl)C(=O)NO | 580 nM | > 100000 nM | – | – | – |
| Cc1ccc(CNC(=O)N[C@@H](CC(C)C)C(=O)NO)cc1C | 440 nM | > 100000 nM | – | – | – |
| CC(C)C[C@H](NC(=O)NCc1ccc(F)c(F)c1)C(=O)NO | 420 nM | > 100000 nM | – | – | – |
| CC(C)C[C@H](NC(=O)NCc1ccc(F)cc1F)C(=O)NO | 330 nM | > 100000 nM | – | – | – |
| COc1ccc(CNC(=O)N[C@@H](CC(C)C)C(=O)NO)c(OC)c1 | 460 nM | > 100000 nM | – | – | – |
| Cc1cc(C)c(NC(=O)N[C@@H](CC(C)C)C(=O)NO)c(C)c1 | 80 nM | > 100000 nM | – | – | – |
| CC(C)C[C@H](NC(=O)[C@@H](O)[C@H](N)Cc1ccccc1)C(=O)O [UBENIMEX] | – | > 100000 nM | – | Active | 75.9% |
| Cc1ccc(NC(=O)N[C@@H](CC(C)C)C(=O)NO)c(C)c1 | 180 nM | > 100000 nM | – | – | – |
| CC(C)C[C@H](NC(=O)Nc1c(C(C)C)cccc1C(C)C)C(=O)NO | 50 nM | > 100000 nM | – | – | – |

— ChEMBL document CHEMBL3763112, “Novel leucine ureido derivatives as aminopeptidase N inhibitors. Design, synthesis and activity evaluation” (Eur J Med Chem, 2016)
